Data reported in ChEMBL document CHEMBL4038284, “Synthesis of novel quinoline-based 4,5-dihydro-1H-pyrazoles as potential anticancer, antifungal, antibacterial and antiprotozoal agents” (Eur J Med Chem, 2017).
≈ marks a conversion by molar mass, not a printed value.

How the values were obtained:
Klebsiella pneumoniae [1] = test: Antibacterial activity against ESBL positive Klebsiella pneumoniae ATCC 700603 after 24 hrs by resazurin dye based microdilution assay; type: functional; details: Klebsiella pneumoniae, 700603, 24 h
Outline: (§1)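 MIC taken as the lowest concentration giving visible inhibition and/or by resazurin (1 mg/mL). Gentamicin was the control. Run in duplicate, repeated at least three times.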

Klebsiella pneumoniae [2] = test: Antibacterial activity against carbapenemase positive Klebsiella pneumoniae BAA 1705 after 24 hrs by resazurin dye based microdilution assay; type: functional; details: BAA 1705, 24 h; outline: as §1
Leishmania panamensis = test: Antileshmanial activity against EpiR/GFP fused Leishmania panamensis MHOM/CO/87/UA140 intracellular amastigotes infected in human […] cells after 72 hrs by flow cytometric method; type: functional, cell-based; details: MHOM/CO/87/UA140, 72 h
Outline: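 PMA-treated U-937 cells (3 × 10^5 cells/mL) infected with stationary-phase GFP L. panamensis promastigotes (15:1), 3 h at 34 °C, then washed. After 24 h, compounds added at 50, 12.5, 3.125 and 0.78 µg/mL for 72 h at 37 °C. EC50 by Probit; triplicate, two experiments.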

Candida albicans [3] = test: Antifungal activity against Candida albicans ATCC 10231 incubated for 48 hrs under dark condition by broth microdilution method; type: functional; details: ATCC 10231, 48 h
Outline: (§2)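 CLSI M27-A3 broth microdilution in RPMI-1640, DMSO ≤1%, compounds at 250-0.98 µg/mL final. Inoculum 1-5 × 10^3 CFU/mL. Incubated 48 h at 30 °C in a moist dark chamber, read at OD405. MIC80 and MIC50 taken from % inhibition dose-response curves (mean ± SEM, triplicate). Amphotericin B was the positive control.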

Cryptococcus neoformans [4] = test: Antifungal activity against Cryptococcus neoformans ATCC 32264 incubated for 48 hrs under dark condition by broth microdilution method; type: functional; details: ATCC 32264, 48 h; outline: as §2
Candida albicans [5] = test: Growth inhibition of Candida albicans ATCC 10231 at 250 ug/ml incubated for 48 hrs under dark condition by broth microdilution method relative to control; type: functional; details: ATCC 10231, 48 h, read-out: GI
Outline: (§3)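 CLSI M27-A3 broth microdilution in RPMI-1640, DMSO ≤1%. Inoculum 1-5 × 10^3 CFU/mL. Incubated 48 h at 30 °C, dark. % inhibition = 100 − (OD405 test − sterility control)/(OD405 growth control − sterility control), with growth and sterility control wells. Triplicate.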

Candida albicans [6] = test: Growth inhibition of Candida albicans ATCC 10231 at 125 ug/ml incubated for 48 hrs under dark condition by broth microdilution method relative to control; type: functional; details: ATCC 10231, 48 h, read-out: GI; outline: as §3
Candida albicans [7] = test: Growth inhibition of Candida albicans ATCC 10231 at 62.5 ug/ml incubated for 48 hrs under dark condition by broth microdilution method relative to control; type: functional; details: ATCC 10231, 48 h, read-out: GI; outline: as §3
Candida albicans [8] = test: Growth inhibition of Candida albicans ATCC 10231 at 31.25 ug/ml incubated for 48 hrs under dark condition by broth microdilution method relative to control; type: functional; details: ATCC 10231, 48 h, read-out: GI; outline: as §3
Candida albicans [9] = test: Growth inhibition of Candida albicans ATCC 10231 at 15.62 ug/ml incubated for 48 hrs under dark condition by broth microdilution method relative to control; type: functional; details: ATCC 10231, 48 h, read-out: GI; outline: as §3
Candida albicans [10] = test: Growth inhibition of Candida albicans ATCC 10231 at 7.8 ug/ml incubated for 48 hrs under dark condition by broth microdilution method relative to control; type: functional; details: ATCC 10231, 48 h, read-out: GI; outline: as §3
Candida albicans [11] = test: Growth inhibition of Candida albicans ATCC 10231 at 3.4 ug/ml incubated for 48 hrs under dark condition by broth microdilution method relative to control; type: functional; details: ATCC 10231, 48 h, read-out: GI
Cryptococcus neoformans [12] = test: Growth inhibition of Cryptococcus neoformans ATCC 32264 at 250 ug/ml incubated for 48 hrs under dark condition by broth microdilution method relative to control; type: functional; details: ATCC 32264, 48 h, read-out: GI; outline: as §3
Cryptococcus neoformans [13] = test: Growth inhibition of Cryptococcus neoformans ATCC 32264 at 125 ug/ml incubated for 48 hrs under dark condition by broth microdilution method relative to control; type: functional; details: ATCC 32264, 48 h, read-out: GI; outline: as §3
Cryptococcus neoformans [14] = test: Growth inhibition of Cryptococcus neoformans ATCC 32264 at 62.5 ug/ml incubated for 48 hrs under dark condition by broth microdilution method relative to control; type: functional; details: ATCC 32264, 48 h, read-out: GI; outline: as §3
Cryptococcus neoformans [15] = test: Growth inhibition of Cryptococcus neoformans ATCC 32264 at 31.25 ug/ml incubated for 48 hrs under dark condition by broth microdilution method relative to control; type: functional; details: ATCC 32264, 48 h, read-out: GI; outline: as §3
Cryptococcus neoformans [16] = test: Growth inhibition of Cryptococcus neoformans ATCC 32264 at 15.62 ug/ml incubated for 48 hrs under dark condition by broth microdilution method relative to control; type: functional; details: ATCC 32264, 48 h, read-out: GI; outline: as §3
Cryptococcus neoformans [17] = test: Growth inhibition of Cryptococcus neoformans ATCC 32264 at 7.8 ug/ml incubated for 48 hrs under dark condition by broth microdilution method relative to control; type: functional; details: ATCC 32264, 48 h, read-out: GI; outline: as §3
Cryptococcus neoformans [18] = test: Growth inhibition of Cryptococcus neoformans ATCC 32264 at 3.4 ug/ml incubated for 48 hrs under dark condition by broth microdilution method relative to control; type: functional; details: ATCC 32264, 48 h, read-out: GI
Staphylococcus aureus [19] = test: Antibacterial activity against methicillin-sensitive Staphylococcus aureus ATCC 25923 after 24 hrs by resazurin dye based microdilution assay; type: functional; details: ATCC 25923, 24 h; outline: as §1
Staphylococcus aureus [20] = test: Antibacterial activity against methicillin-resistant Staphylococcus aureus ATCC 43300 after 24 hrs by resazurin dye based microdilution assay; type: functional; details: ATCC 43300, 24 h
Outline: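 Broth microdilution in Mueller Hinton broth, inoculum 5 × 10^5 – 8 × 10^5. Compound stocks diluted in MHB with 5% DMSO and 0.1% Tween 80. Incubation 24 h at 35-37 °C. MIC is the lowest concentration with visible growth inhibition and/or by resazurin (1 mg/mL) read-out. Gentamicin as control. Run in duplicate, replicated at least three times.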

Staphylococcus aureus [21] = test: Antibacterial activity against vancomycin-intermediate Staphylococcus aureus after 24 hrs by resazurin dye based microdilution assay; type: functional; outline: as §1
Escherichia coli = test: Antibacterial activity against Escherichia coli ATCC 25922 after 24 hrs by resazurin dye based microdilution assay; type: functional; details: ATCC 25922, 24 h; outline: as §1
Pseudomonas aeruginosa = test: Antibacterial activity against Pseudomonas aeruginosa ATCC 27853 after 24 hrs by resazurin dye based microdilution assay; type: functional; details: ATCC 27853, 24 h; outline: as §1
Neisseria gonorrhoeae = test: Antibacterial activity against beta lactamase positive Neisseria gonorrhoeae ATCC 31426 by oxidase test; type: functional
Outline: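 Agar dilution MIC on GC agar with 1% isovitalex containing increasing compound concentrations. Plates inoculated with about 1×10^4 CFU (5 µL). MIC is the lowest concentration that inhibited growth, with growth confirmed by oxidase test. Run in duplicate, repeated at least three times.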

Plasmodium falciparum = test: Antiplasmodial activity against chloroquine-sensitive Plasmodium falciparum 3D7 assessed as reduction in parasitic LDH activity after 48 hrs by Malstat reagent based […] method; type: functional; details: 3D7, 48 h
Outline: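 Unsynchronized P. falciparum 3D7 at 0.5% parasitemia and 1% hematocrit in RPMI with 3% Albumax II. Exposed to 100, 25, 6.25 and 1.56 µg/mL for 48 h at 37 °C under 90% N2/5% CO2/5% O2. After three freeze-thaw cycles, LDH measured with Malstat and NBT/PES, 1 h in the dark, read at 650 nm. IC50 by Probit; triplicate, ≥2 experiments.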

U-937 = test: Cytotoxicity against human U937 cells after 72 hrs by MTT assay; type: cell-based; details: u-937, 72 h
Outline: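 Exponentially growing U-937 at 1 × 10^5 cells/mL in RPMI-1640 with 10% FBS were exposed to 200, 50, 12.5 and 3.125 µg/mL for 72 h at 37 °C, 5% CO2. MTT for 3 h, stopped with isopropanol/SDS, formazan read at 570 nm, blank-corrected. LC50 by Probit from % viability against untreated cells. Triplicate, at least two independent experiments.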

Trypanosoma cruzi = test: Antitrypanosomal activity against Trypanosoma cruzi Tulahuen intracellular amastigote harboring LacZ infected in human U937 cells after 72 hrs by CPRG/Nonidet reagent based spectrophotometric method; type: functional, cell-based; details: U-937, 72 h
Outline: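 U-937 cells at 2.5 × 10^5 cells/mL in RPMI-1640 with 10% serum and 0.1 µg/mL PMA were infected with β-galactosidase-transfected Tulahuen epimastigotes at 5 parasites per cell. Infected cells were exposed to 50, 12.5, 3.125 and 0.78 µg/mL for 72 h. CPRG (100 uM) and 0.1% Nonidet P-40 were added for 3 h, read at 570 nm. EC50 by Probit. Triplicate, at least two experiments; benznidazole as reference.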

Row | Structure (SMILES) | MIC (Klebsiella pneumoniae [1]) [µg/mL] | MIC (Klebsiella pneumoniae [2]) [µg/mL] | EC50 (Leishmania panamensis) [µg/mL] | MIC50 (Candida albicans [3]) [µg/mL] | MIC80 (Candida albicans [3]) [µg/mL] | MIC50 (Cryptococcus neoformans [4]) [µg/mL] | MIC80 (Cryptococcus neoformans [4]) [µg/mL] | inhibition of growth at 250 µg/mL (Candida albicans [5]) [%] | inhibition of growth at 125 µg/mL (Candida albicans [6]) [%] | inhibition of growth at 62.5 µg/mL (Candida albicans [7]) [%] | inhibition of growth at 31.25 µg/mL (Candida albicans [8]) [%] | inhibition of growth at 15.62 µg/mL (Candida albicans [9]) [%] | inhibition of growth at 7.8 µg/mL (Candida albicans [10]) [%] | inhibition of growth at 3.4 µg/mL (Candida albicans [11]) [%] | inhibition of growth at 250 µg/mL (Cryptococcus neoformans [12]) [%] | inhibition of growth at 125 µg/mL (Cryptococcus neoformans [13]) [%] | inhibition of growth at 62.5 µg/mL (Cryptococcus neoformans [14]) [%] | inhibition of growth at 31.25 µg/mL (Cryptococcus neoformans [15]) [%] | inhibition of growth at 15.62 µg/mL (Cryptococcus neoformans [16]) [%] | inhibition of growth at 7.8 µg/mL (Cryptococcus neoformans [17]) [%] | other results
1 | Clc1cc(Cl)cc(N2N=C(c3ccc(Br)cc3)CC2c2cccc(Nc3ccnc4cc(Cl)ccc34)c2)c1 (stereo not given) | > 1000 | > 1000 | 2.77 (≈ 4.45 µM) | ≥ 250 | ≥ 250 | ≥ 250 | ≥ 250 | 13.7 | 7.23 | 4.45 | 2.07 | 1.92 | 1.43 | 0 | 13.3 | 0 | 0 | 0 | 0 | 0 | inhibition of growth at 3.4 µg/mL (Cryptococcus neoformans [18]): 0%; MIC (Staphylococcus aureus [19]): > 1000 µg/mL; MIC (Staphylococcus aureus [20]): > 1000 µg/mL; MIC (Staphylococcus aureus [21]): > 1000 µg/mL; MIC (Escherichia coli): > 1000 µg/mL; MIC (Pseudomonas aeruginosa): > 1000 µg/mL; MIC (Neisseria gonorrhoeae): > 1000 µg/mL; EC50 (Plasmodium falciparum): 14.4 µg/mL (≈ 23.1 µM); LC50 (U-937): > 200 µg/mL; EC50 (Trypanosoma cruzi): 28.3 µg/mL (≈ 45.4 µM)
2 | COc1cc(C2=NN(C(C)=O)C(c3cccc(Nc4ccnc5cc(Cl)ccc45)c3)C2)cc(OC)c1OC (stereo not given) | > 1000 | > 1000 | 1.96 (≈ 3.69 µM) | 250 (≈ 471 µM) | ≥ 250 | 250 (≈ 471 µM) | ≥ 250 | 53.8 | 37.3 | 12.8 | 8.42 | 6.96 | 1.46 | 0 | 53.1 | 23.1 | 13.3 | 10.2 | 9.86 | 5.61 | inhibition of growth at 3.4 µg/mL (Cryptococcus neoformans [18]): 4.02%; MIC (Staphylococcus aureus [19]): > 1000 µg/mL; MIC (Staphylococcus aureus [20]): > 1000 µg/mL; MIC (Staphylococcus aureus [21]): > 1000 µg/mL; MIC (Escherichia coli): > 1000 µg/mL; MIC (Pseudomonas aeruginosa): > 1000 µg/mL; MIC (Neisseria gonorrhoeae): 31.2 µg/mL (≈ 58.8 µM); EC50 (Plasmodium falciparum): 22.9 µg/mL (≈ 43.2 µM); LC50 (U-937): 5.1 µg/mL (≈ 9.6 µM); EC50 (Trypanosoma cruzi): 4.08 µg/mL (≈ 7.68 µM)
